In the RNAGym collection of RNA variant scans (doi:10.1002/anie.201605470):

B1: Osa-1-4 twister ribozyme (parent)
chain: CCGCCUAACACUGCCAAUGCCGGUCCCAAGCCCGGAUAAAAGUGGAGGGGGCGG

Variants of: B1
Assay: self-cleavage, relative activity (ratio to wild type); higher = more cleavage; co-transcriptional
Procedure, shortened: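 The 48 positions downstream of the cleavage site in a DNA template for a 54-nucleotide Oryza sativa twister ribozyme carried 97 % wild-type base and 1 % of each other base. After in vitro transcription (2 h, 37 °C) with co-transcriptional self-cleavage, the RNA was reverse-transcribed with a template-switching oligonucleotide, PCR-amplified and deep-sequenced. Relative activity is the fraction cleaved, judged by reads with or without upstream sequence and normalised to wild type.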

| Variant | self-cleavage |
| --- | --- |
| A40G G44A | 0.21 |
| A40G G44U | 0.38 |
| A40G G44C | 0.64 |
| A40G U37C | 0.9 |
| A40G U37G | 1.02 |
| A40G U37A | 0.91 |
| A41C A8U | 0.16 |
| A41C A8G | 0.24 |
| A41C A8C | 0.09 |
| A41C G47C | 0.09 |
| A41C G47U | 0.2 |
| A41C G47A | 0.17 |
| A40G U18C | 0.72 |
| A40G U18A | 0.88 |
| A40G U18G | 0.76 |
| A40G U24G | 0.02 |
| A40G U24A | 0.07 |
| A40G U24C | 0.08 |
| A40G C32A | 0.06 |
| A40G C32U | 0.09 |
| A40G C32G | 0.1 |
| A41C G23U | 0.06 |
| A41C G23A | 0.29 |
| A41C G23C | 0.06 |

| Variant | self-cleavage |
| --- | --- |
| A40U C26G | 0.08 |
| A40U C26A | 0.05 |
| A40U C26U | 0.14 |
| A40U U43A | 0.18 |
| A40U U43G | 0.1 |
| A40U U43C | 0.13 |
| A40U G54A | 0.25 |
| A40U G54C | 0.19 |
| A40U G54U | 0.47 |
| A41C G34A | 0.76 |
| A41C G34C | 0.32 |
| A41C G34U | 0.73 |
| A40U G22C | 0.06 |
| A40U G22U | 0.21 |
| A40U G22A | 0.32 |
| A40U C33U | 0.15 |
| A40U C33G | 0.06 |
| A40U C33A | 0.07 |
| A40G G13U | 0.02 |
| A40G G13C | 0.03 |
| A40G G13A | 0.06 |
| A41C G45C | 0.06 |
| A41C G45A | 0.13 |
| A41C G45U | 0.11 |

| Variant | self-cleavage |
| --- | --- |
| A40G U12G | 0.28 |
| A40G U12A | 0.75 |
| A40G U12C | 0.79 |
| A40G A7G | 0.35 |
| A40G A7U | 0.08 |
| A40G G45A | 0.09 |
| A40G G45U | 0.07 |
| A40G G45C | 0.07 |
| A40U C31A | 0.02 |
| A40U C31G | 0.07 |
| A40U C31U | 0.2 |
| A40G C33G | 0.06 |
| A40G C33U | 0.15 |
| A40G C33A | 0.08 |
| A41C G53A | 0.73 |
| A41C G53U | 0.28 |
| A41C G53C | 0.08 |
| A41C G19A | 0.74 |
| A41C G19C | 0.14 |
| A41C G19U | 0.15 |
| A41C C9U | 0.79 |
| A41C C9A | 0.39 |
| A41C C9G | 0.41 |
| A40G C21U | 0.79 |

| Variant | self-cleavage |
| --- | --- |
| A40G C21G | 0.08 |
| A40G C21A | 0.25 |
| A41C G54A | 0.92 |
| A41C G54U | 0.89 |
| A41C G54C | 0.85 |
| A41C G30C | 0.05 |
| A41C G30U | 0.04 |
| A41C G30A | 0.05 |
| A40U U37A | 0.87 |
| A40U U37C | 0.77 |
| A40U U37G | 0.94 |
| A40U A46C | 0.05 |
| A40U A46G | 0.05 |
| A40U A46U | 0.07 |
| A40U G35A | 0.58 |
| A40U G35C | 0.09 |
| A40U G35U | 0.41 |
| A40G C14A | 0.4 |
| A40G C14U | 0.2 |
| A40G C14G | 0.11 |
| A40U U12A | 1 |
| A40U U12C | 0.19 |
| A40U U12G | 0.36 |
| A40U C14U | 0.11 |

| Variant | self-cleavage |
| --- | --- |
| A40U C14A | 0.15 |
| A40U C14G | 0.13 |
| A40G G23C | 0.06 |
| A40G G23U | 0.05 |
| A40G G23A | 0.12 |
| A40G C27G | 0.09 |
| A40G C27U | 0.11 |
| A40G C27A | 0.11 |
| A40G G19U | 0.11 |
| A40G G19A | 0.18 |
| A40G G19C | 0.07 |
| A40U G53C | 0.06 |
| A40U G53A | 0.19 |
| A40U G53U | 0.11 |
| A41C C26G | 0.09 |
| A41C C26U | 0.8 |
| A41C C26A | 0.06 |
| A40U G50A | 0.43 |
| A40U G50U | 0.34 |
| A40U G50C | 0.18 |
| A40G C20G | 0.1 |
| A40G C20A | 0.78 |
| A40G C20U | 0.91 |
| A41C G49A | 0.11 |

| Variant | self-cleavage |
| --- | --- |
| A41C G49U | 0.12 |
| A41C G49C | 0.08 |
| A41C C15G | 0.14 |
| A41C C15U | 0.36 |
| A41C C15A | 0.27 |
| A40G G22U | 0.16 |
| A40G G22C | 0.06 |
| A40G G22A | 0.46 |
| A40G U43A | 0.21 |
| A40G U43C | 0.14 |
| A40G U43G | 0.19 |
| A40U G19U | 0.08 |
| A40U G19C | 0.04 |
| A40U G19A | 0.17 |
| A40G C52G | 0.65 |
| A40G C52A | 0.52 |
| A40G C52U | 0.94 |
| A40G G48C | 0.08 |
| A40G G48U | 0.06 |
| A40G G48A | 0.08 |
| A40G A46G | 0.05 |
| A40G A46C | 0.06 |
| A40G A46U | 0.08 |
| A40G C9G | 0.18 |

| Variant | self-cleavage |
| --- | --- |
| A40G C9U | 0.23 |
| A40G C9A | 0.09 |
| A40G C26U | 0.13 |
| A40G C26G | 0.14 |
| A40G C26A | 0.05 |
| A40G G42A | 0.14 |
| A40G G42U | 0.07 |
| A40G G42C | 0.13 |
| A40G G54U | 0.46 |
| A40G G54A | 0.3 |
| A40G G54C | 0.26 |
| A40U C15G | 0.11 |
| A40U C15U | 0.1 |
| A40U C15A | 0.11 |
| A40U G51A | 0.18 |
| A40U G51U | 0.1 |
| A40U G51C | 0.06 |
| A40U C21U | 0.59 |
| A40U C21G | 0.05 |
| A40U C21A | 0.15 |
| A40U G47C | 0.06 |
| A40U G47A | 0.09 |
| A40U G47U | 0.09 |
